Activity calls are given as the source filed them. The calls are words filed in the database; no cut-off is given here.
Legend:
[1] = system: L6; assay: Stimulation of [3H]2-deoxyglucose uptake in rat L6 cells at 10 uM incubated for 16 hrs by scintillation counting method; format: functional, cell-based
Method in brief: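 L6 myotubes incubated with the compound […]; insulin at 100 nM for 20 min served as the positive control. Uptake of ³H-2-deoxyglucose measured and expressed as fold stimulation relative to the control condition.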

[2] = system: HepG2; assay: Stimulation of [3H]2-deoxyglucose uptake in human HepG2 cells at 10 uM incubated for 16 hrs by scintillation counting method; format: functional, cell-based

| Compound | Activity [1] | Activity [2] |
| --- | --- | --- |
| COC(=O)c1c(SC)cc(-c2cccs2)c2c1-c1cn(-c3ccccc3)nc1CC2 | inactive |  |
| COC(=O)c1c(S(C)(=O)=O)cc(-c2ccc(C)cc2)c2c1-c1cn(-c3ccccc3)nc1CC2 | inactive |  |
| COC(=O)c1c(SC)cc(-c2ccccc2)c2c1-c1cn(-c3ccccc3)nc1CC2 | inactive |  |
| COC(=O)c1c(SC)cc(-c2ccc(OC)cc2)c2c1-c1cn(-c3ccccc3)nc1CC2 | inactive |  |
| COC(=O)c1c(SC)cc(-c2ccc(Cl)cc2)c2c1-c1cn(-c3ccccc3)nc1CC2 | inactive |  |
| CN(C)C(=N)NC(=N)N |  | Active |
